The record followed here is ChEMBL document CHEMBL4339190, “2,6-Disubstituted imidazo[2,1-b][1,3,4]thiadiazole derivatives as potent staphylococcal biofilm inhibitors” (Eur J Med Chem, 2019).

Active and inactive are the calls of the source. No cut-off for these calls is given here. Where only a bound is given, the exact number is not on record here.

The subject of data set [1] is Staphylococcus aureus. As to the kind of experiment: Antimicrobial activity against Staphylococcus aureus ATCC 6538 assessed as growth inhibition of planktonic forms incubated for 24 hrs. The format is organism-based. Particulars: in vitro. A digest of the protocol:
(§1)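 Broth microdilution in tryptic soy broth. Two-fold series 100 to 0.75 μg/mL made from a 1 mg/mL stock in 0.9% NaCl. Inoculum ~10⁶ cfu/mL taken from a 24 h culture, 37 °C 24 h.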

The subject of data set [2] is Staphylococcus aureus. As to the kind of experiment: Antimicrobial activity against Staphylococcus aureus ATCC 25923 assessed as growth inhibition of planktonic forms incubated for 24 hrs. It is filed as organism-based. Particulars: in vitro. A digest of the protocol: as §1
Data set [3] deals with Staphylococcus epidermidis. Put plainly: Antimicrobial activity against Staphylococcus epidermidis ATCC 12228 assessed as growth inhibition of planktonic forms incubated for 24 hrs. It is filed as organism-based. To be noted: in vitro. A digest of the protocol: as §1
Data set [4] deals with Pseudomonas aeruginosa. As to the kind of experiment: Antimicrobial activity against Pseudomonas aeruginosa ATCC 15442 assessed as growth inhibition of planktonic forms incubated for 24 hrs. The format is organism-based. To be noted: in vitro. A digest of the protocol:
as §1

Data set [5] concerns Staphylococcus epidermidis. As to the kind of experiment: Antibiofilm activity against Staphylococcus epidermidis ATCC 12228 incubated for 24 hrs by crystal violet-staining based assay. It is filed as functional. Put shortly:
(§2)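 Biofilm prevention: 0.5 McFarland inoculum (2.5 µL) in 100 µL TSB with 2% w/v glucose, compound present from the start over 100–0.1 µg/mL, 37 °C 24 h. Washed with PBS, stained 0.1% w/v crystal violet 30 min, eluted with 33% v/v acetic acid, read at 570 nm. BIC50 (50% inhibition versus untreated control) derived by linear regression; triplicate, repeated at least twice.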

Data set [6] concerns Escherichia coli. Put plainly: Antimicrobial activity against Escherichia coli ATCC 25922 assessed as growth inhibition of planktonic forms incubated for 24 hrs. To be noted: in vitro. It is filed as organism-based. Put shortly: as §1
Data set [7] deals with Pseudomonas aeruginosa. As to the kind of experiment: Antibiofilm activity against Pseudomonas aeruginosa ATCC 15442 assessed as inhibition of biofilm formation at 100 ug/ml incubated for 24 hrs by crystal violet-staining based assay. It is filed as functional. To be noted: ATCC 15442, 24 h.
The subject of data set [8] is Escherichia coli. As to the kind of experiment: Antibiofilm activity against Escherichia coli ATCC 25922 assessed as inhibition of biofilm formation at 100 ug/ml incubated for 24 hrs by crystal violet-staining based assay. The format is functional. To be noted: ATCC 25922, 24 h.
In data set [9] the test system is Staphylococcus aureus. As to the kind of experiment: Antibiofilm activity against Staphylococcus aureus ATCC 25923 assessed as inhibition of biofilm formation at 100 ug/ml incubated for 24 hrs by crystal violet-staining based assay. It is filed as functional. To be noted: ATCC 25923, 24 h.
For data set [10], the system named is Staphylococcus aureus. As to the kind of experiment: Antibiofilm activity against Staphylococcus aureus ATCC 6538 assessed as inhibition of biofilm formation at 100 ug/ml incubated for 24 hrs by crystal violet-staining based assay. The format is functional. Particulars: ATCC 6538, 24 h.
For data set [11], the system named is Staphylococcus aureus. Put plainly: Antibiofilm activity against Staphylococcus aureus ATCC 6538 incubated for 24 hrs by crystal violet-staining based assay. The format is functional. A digest of the protocol:
as §2

In data set [12] the test system is Bacteria. As to the kind of experiment: Inhibition of recombinant bacterial SrtA at 100 uM using 5-FAM/QXL 520 Sortase as substrate preincubated for 10 mins followed by substrate addition and measured every 5 mins for 60 mins by fluorescence assay. Put shortly:
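FRET kit assay: 2.5 µg/ml recombinant SrtA, 4 µM fluorescent peptide substrate, compound at 100 µM in 1% DMSO. Compound and enzyme added first, then substrate. Fluorescence (Ex/Em 490/520 nm) recorded every 5 min for 60 min. Substrate without enzyme served as negative control and 4-(hydroxymercuri)benzoic acid as positive control.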

In data set [13] the test system is Staphylococcus aureus. Put plainly: Antibiofilm activity against Staphylococcus aureus ATCC 25923 incubated for 24 hrs by crystal violet-staining based assay. It is filed as functional. A digest of the protocol: as §2
For data set [14], the system named is Escherichia coli. As to the kind of experiment: Antibiofilm activity against Escherichia coli ATCC 25922 incubated for 24 hrs by crystal violet-staining based assay. The format is functional. Put shortly:
as §2

Data set [15] relates to Pseudomonas aeruginosa. As to the kind of experiment: Antibiofilm activity against Pseudomonas aeruginosa ATCC 15442 incubated for 24 hrs by crystal violet-staining based assay. It is filed as functional. Put shortly: as §2

As a reminder, the inhibition is the change of the read-out against control, counted positive when it falls. As to `Br.Cn1cc(-c2nn3cc(-c4ccccc4)nc3s2)c2cc(Br)ccc21`, the MIC in data set [1], in data set [2], in [3], in data set [4] and in [6] was over 100 µg/mL in each case. For the same molecule, the MBIC50 in data set [5] was 21.6 µM. Moreover, in [5], the inhibition entry was “Dose-dependent effect”. Also, the inhibition at 100 µg/mL in data set [7], in [8], in data set [9] and in data set [10] was under 15% throughout.
Regarding `Cn1cc(-c2nn3cc(-c4ccc(F)cc4)nc3s2)c2cc(Cl)ccc21`, the MIC in data set [1], in data set [2], in data set [3], in data set [4] and in data set [6] was over 100 µg/mL in each case. The MBIC50 in data set [5] was 17 µM; in data set [11], 50.4 µM. The inhibition result in [5] and in data set [11] was “Dose-dependent effect” each time. Besides, the inhibition at 100 µg/mL in data set [7], in data set [8] and in data set [9] was under 15% each time.
As for `Br.COc1cccc(-c2cn3nc(-c4cn(C)c5ccccc45)sc3n2)c1`, the MIC in [1], in data set [2], in data set [3], in data set [4] and in data set [6] was over 100 µg/mL throughout. In data set [12], the inhibition result is “inactive”. In addition, the MBIC50 worked out at 41.9 µM in [5], 1.8 µM in [13] and 28 µM in data set [11]. The inhibition entry in [5], in [13] and in [11] was “Dose-dependent effect” throughout. Also, the inhibition at 100 µg/mL in [7] and in data set [8] was under 15% each time. This molecule yielded an MBIC90 in data set [13] of 23.3 µg/mL.
Regarding `Br.COc1ccc(OC)c(-c2cn3nc(-c4c[nH]c5ccc(Cl)cc45)sc3n2)c1`, the MIC in data set [1], in data set [2], in data set [3], in [4] and in [6] was over 100 µg/mL each time. In addition, the MBIC50 in data set [14] worked out at 91.5 µM; in [5], 18.9 µM; in [13], 24.2 µM; in data set [11], 0.5 µM. Besides, the inhibition entry in [14], in data set [5], in data set [13] and in data set [11] was “Dose-dependent effect” in each case. The inhibition result in data set [12] is “inactive”. Further, in data set [7], the inhibition at 100 µg/mL was under 15%. Moreover, the MBIC90 in data set [11] stood at 16.2 µg/mL.
Regarding `Cn1cc(-c2nn3cc(-c4ccccc4)nc3s2)c2cc(Cl)ccc21`, the MIC in data set [1], in data set [2], in data set [3], in [4] and in data set [6] was over 100 µg/mL in each case. Besides, in data set [5], the MBIC50 is 36.5 µM. Moreover, the inhibition entry in data set [5] is “Dose-dependent effect”. Moreover, the inhibition at 100 µg/mL in data set [7], in [8], in data set [9] and in data set [10] was under 15% in each case.
Take `Br.Clc1ccc2[nH]cc(-c3nn4cc(-c5ccccc5)nc4s3)c2c1`: the MIC in [1], in data set [2], in data set [3], in data set [4] and in data set [6] was over 100 µg/mL throughout. Further, the MBIC50 entry in [14], in [5], in data set [15], in data set [13] and in [11] was “inactive” throughout.
As for `Br.Fc1ccc(-c2cn3nc(-c4c[nH]c5ccc(Br)cc45)sc3n2)cc1`, the MIC in data set [1], in [2], in data set [3], in data set [4] and in data set [6] was over 100 µg/mL each time. The MBIC50 entry in [14], in data set [5], in data set [15], in [13] and in data set [11] was “inactive” throughout.
`Cn1cc(-c2nn3cc(-c4ccc(C(F)(F)F)cc4)nc3s2)c2ccccc21`: the MIC in data set [1], in data set [2], in data set [3], in data set [4] and in [6] was over 100 µg/mL in each case. Also, the MBIC50 result in data set [14], in data set [5], in [15], in [13] and in data set [11] was “inactive” each time.
Turning to `Cn1cc(-c2nn3cc(-c4ccc([N+](=O)[O-])cc4)nc3s2)c2cc(Cl)ccc21`, the MIC in data set [1], in data set [2], in [3], in data set [4] and in data set [6] was over 100 µg/mL throughout. Also, the values for the MBIC50 in data set [5] and in [11] were 78 µM and 33 µM, respectively. The inhibition entry in [5] and in data set [11] was “Dose-dependent effect” in each case. In addition, the inhibition at 100 µg/mL in data set [7], in [8] and in data set [9] was under 15% each time.
On to `Br.COc1cccc(-c2cn3nc(-c4cn(C)c5ccc(Cl)cc45)sc3n2)c1`, for which the MIC in data set [1], in [2], in [3], in data set [4] and in [6] was over 100 µg/mL throughout. The molecule further yielded an MBIC50 in data set [5] of 23.9 µM. For the same molecule, the inhibition entry in [5] is “Dose-dependent effect”. Further, the inhibition at 100 µg/mL in data set [7], in [8], in data set [9] and in data set [10] was under 15% in each case.
For the molecule `Cn1cc(-c2nn3cc(-c4ccc([N+](=O)[O-])cc4)nc3s2)c2ccccc21`, the MIC in data set [1], in data set [2], in data set [3], in data set [4] and in data set [6] was over 100 µg/mL in each case. Also, the MBIC50 in data set [14] is 34.3 µM; in [5], 21 µM; in [15], 30.1 µM; in [13], 21 µM; in data set [11], 3 µM. In addition, the inhibition result in data set [14], in data set [5], in data set [15], in data set [13] and in data set [11] was “Dose-dependent effect” each time.
